“And” between values parts separate entries of the source, which are not always exact repeats. Equal entries are not always repeated. “Also recorded” adds a separate entry of the source. Blank lines part the entries; values can stand above or below the molecule they belong to.
Columns and labels:
[1] = tested on: Opto-KIF2C condensates in Flp-In T-REx 293 cells; test: Opto-KIF2C foci formation; format: cell-based; settings: mitotic cells; for number of optogenetic KIF2C condensates formed upon blue light exposure: light ON
[2] = tested on: proteins in the vicinity of TurboID-Opto-KIF2C condensates, Flp-In T-Rex 293 cells; format: cell-based; settings: light OFF and ON conditions
How it was run: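 Flp-In T-REx 293 cells stably carrying TurboID-Opto-KIF2C, nocodazole-arrested, at 75% confluence, induced with 6 ng/ml doxycycline for 16 h. Biotin added while cells received 15 min of blue-light cycles (4 s light/30 s dark), or kept dark. Lysates sonicated and cleared; 1 mg protein bound to streptavidin-agarose 3 h at 4°C, stringently washed, boiled in Laemmli buffer. Detection by HRP immunoblot with ECL.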

[3] = tested on: Opto-KIF2C condensates in Flp-In T-REx 293 cells; format: cell-based
How it was run: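 Opto-KIF2C expression induced with 1 μg/ml doxycycline for 16 h in cells plated at ~70% confluency in DMEM. Mitotic arrest used 100 ng/ml nocodazole for 16 h. Condensation induced under 488 nm LEDs at 10 mW/cm2, with 5 min of 4 s light/10 s dark cycles. Cells fixed in 4% PFA 15 min, permeabilized in 0.2% Triton 10 min, blocked in 3% BSA; primary and secondary antibodies 1 h RT each.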

[4] = tested on: Opto-KIF2C foci in Flp-In T-REx 293 cells; test: SIM measurement of Opto-KIF2C foci area; format: cell-based; settings: mitotic cells, 5 min 488 nm light, about 0.1 μm^2 without nocodazole
KIF2C Nt (KIF2C1-79) = target: T1, KIF2C Nt (KIF2C1-79) (Homo sapiens, UniProt Q99661); format: binding; settings: 15N-labeled KIF2C1-79, molar ratios 1:0 to 1:2, DPBS pH 7.0, 10°C
T1 sequence (Q99661 1-79): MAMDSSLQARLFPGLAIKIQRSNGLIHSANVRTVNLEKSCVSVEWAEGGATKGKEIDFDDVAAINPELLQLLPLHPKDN

KIF2A Nt (KIF2A1-77) = KIF2A Nt (KIF2A1-77) (Homo sapiens, UniProt O00139); format: binding; settings: 15N-labeled KIF2A1-77, molar ratios 1:0 to 1:2, DPBS pH 7.0, 10°C
KIF2A Nt (KIF2A1-77), sequence (O00139 1-77): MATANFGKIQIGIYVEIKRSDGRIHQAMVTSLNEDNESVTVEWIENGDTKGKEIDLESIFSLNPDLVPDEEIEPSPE

[5] = target: KIF2A N-terminal domain, KIF2A_(1-77) (human) (UniProt O00139); test: ITC
KIF2A N-terminal domain, KIF2A_(1-77) (human), sequence (O00139 1-77): as above

[6] = target: KIF2C N-terminal domain, KIF2C_(1-79) (human) (UniProt Q99661); test: ITC
[7] = target: T2, BRCA2_(48-218) phosphorylated by PLK1 (human, UniProt P51587 48-218, phosphoserine 193, phosphothreonine 207; 15N-labelled); test: NMR titration
T2 sequence (looked up): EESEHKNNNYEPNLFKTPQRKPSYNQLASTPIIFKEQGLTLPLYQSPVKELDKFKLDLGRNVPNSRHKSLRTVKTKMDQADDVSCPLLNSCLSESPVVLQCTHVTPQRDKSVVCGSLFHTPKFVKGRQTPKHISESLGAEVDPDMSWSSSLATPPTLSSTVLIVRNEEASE

Molecule: COc1cc2c(Nc3ccc(NC(=O)c4ccccc4)cc3)ncnc2cc1OCCCN1CCOCC1 [ZM447439]
formation of KIF2C condensates formed without light ([1]; light OFF): completely abolished
number of optogenetic KIF2C condensates formed upon blue light exposure ([1]; Noc (+)): did not change
number of optogenetic KIF2C condensates formed upon blue light exposure ([1]; Noc (-)): mildly decreased
abundance of PLK1 in the vicinity of KIF2C condensates [2]: less abundant
BRCA2-pT207 in KIF2C condensates (immunofluorescence, co-localization) ([3]; Flp-In T-Rex 293 cells): could not detect; also recorded: abolished
PLK1 and PLK1-pT210 within Opto-KIF2C condensates (immunofluorescence) ([3]; mitotic cells, absence or presence of nocodazole): unable to detect

Molecule: COC(=O)Nc1nc2ccc(C(=O)c3cccs3)cc2[nH]1 [nocodazole]
area of the Opto-KIF2C condensates [4]: about 0.15 μm^2

The next lines start with the values.

binding to KIF2C Nt by NMR chemical shift analysis (KIF2C Nt (KIF2C1-79)): did not detect any binding
binding to KIF2A Nt by NMR chemical shift analysis (KIF2A Nt (KIF2A1-77)): did not detect any binding
Molecule: BRCA2_194-214: non-phosphorylated synthetic BRCA2 peptide, residues 194-214 (WSSSLATPPTLSSTVLIVRNE)

Kd [5]: 600 nM
dH [5]: -15.7 kcal/mol and -18.1 kcal/mol
Kd [6]: 480 nM and 1300 nM
dH [6]: -19.1 kcal/mol and -12.1 kcal/mol
Molecule: BRCA2_(194-214(pT207)) peptide (from UniProt P51587 194-214)

binding result [7]: binds
B1: KIF2C N-terminal domain, KIF2C_(1-79) (domain or fragment, human, UniProt Q99661 1-79, looked up)
chain: MAMDSSLQARLFPGLAIKIQRSNGLIHSANVRTVNLEKSCVSVEWAEGGATKGKEIDFDDVAAINPELLQLLPLHPKDN
modifications: 15N-labelled where it is the observed protein in NMR

Reference: paper PMC12153341 (Nucleic Acids Research, 2025)
